Assay outcomes from PubChem.
Compounds with a hit are over-represented: about 2.2% of the library has one in this group of screens.
DAGLB inhibitor: blocks human DAGLB lipase activity; HEK293T DAGLB membrane lysate, EnzChek fluorogenic substrate; hit rate 0.059% among 340,000; inhibition, % at 5.17 µM; Q8NCG7; in the data active means inhibition above about 34%;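 further: 0% = enzyme with vehicle and 100% = wells lacking enzyme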
HCV NS3 hel inh: inhibitors of Hepatitis C virus NS3 helicase | hit rate 0.56% among 290,000 | inhibition, % at 10.9 µM | AID 1800 | NS3 helicase DNA unwinding, Cy5 molecular beacon fluorescence;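 active means inhibition above the mean of all tested compounds plus 3 SD, set per campaign, cut at about 35% in these data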;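 further: 0% = DMSO wells and 100% = thioflavine S control wells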
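assay system = NS3 helicase fragment of HCV | buffer or medium = MOPS pH 6.5, MgCl2, DTT, Tween20, BSA | timing = 60 min unwinding reaction at 25 °C after ATP addition | signal = Cy5 beacon fluorescence read at start and 1 h | read-out basis = % inhibition of unwinding | control set = low DMSO, high thioflavine S at 110 µM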
GPR7 antag: antagonists of human GPR7 (neuropeptides B/W receptor 1); P48145; GPR7-expressing cells, fluorescence antagonist assay; inhibition, % at 4.4 µM; hit rate 1.1% among 290,000; in the data active means inhibition above about 16%, passing the limit was not always enough;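 further: cells stimulated with the agonist NPW; 0% = agonist with vehicle and 100% = vehicle without agonist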
DNA FID counter-1: counter-screen for HCV NS3 helicase inhibitors: DNA intercalator displacement | hit rate 0.17% among 290,000 | AID 1845 | inhibition, % at 7.9 µM | DNA fluorescent intercalator displacement, fluorescence;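 further: 0% = vehicle and 100% = reference compound; higher means more ethidium bromide displaced from hairpin DNA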
GRK2 inh: inhibitors of human GRK2 displacing RNA aptamer; P25098; bead flow cytometry, FAM-aptamer displacement from GRK2; hit rate 0.59% among 330,000; AID 488847; inhibition of aptamer binding, % at 10 µM;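 active means inhibition of aptamer binding above 40%, roughly 3 SD of noise, on plates passing a quality check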;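 further: median bead fluorescence of bound FAM aptamer so fluorescent compounds give negative values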
HCV core dimer: blocks dimerization of HCV core protein; TR-FRET GST/Flag-core106 dimerization, 1536-well; inhibition, % at 5 µM; hit rate 0.33% among 300,000;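 active means inhibition above the mean of all tested compounds plus 3 SD, set per screening campaign, cut at about 45% in these data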
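assay system = GST-tagged and Flag-tagged HCV core protein residues 1-106 | controls = unlabelled core106 and no-GST-core106 wells | incubation = compound-protein-antibody incubation 4 h at 22.5 °C | probe or stimulus = Eu donor and XL665 acceptor anti-tag antibodies | read-out = % inhibition based on acceptor/donor emission ratio | signal = TR-FRET 671 and 617 nm emission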
NS3 helicase cf: HCV NS3 helicase inhibition, confirmation assay; shares compounds with HCV NS3 hel inh; NS3 helicase DNA unwinding, Cy5 molecular beacon fluorescence; inhibition, % at 10.9 µM; hit rate 31% among 1,600; AID 1943;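 active means inhibition above the mean of all tested compounds plus 3 SD, cutoff set per campaign, cut at about 36% in these data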
DNA FID counter-2: intercalator displacement, NS3 helicase counter-screen; inhibition, % at 7.9 µM; AID 1945; shares compounds with HCV NS3 hel inh; hit rate 4% among 1,600; DNA fluorescent intercalator displacement, fluorescence;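 further: 0% = vehicle and 100% = reference compound; higher means more displacement of ethidium bromide from the DNA hairpin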
FID counter DR: DNA intercalator displacement in dose response. shares compounds with HCV NS3 hel inh. IC50, µM. fluorescent intercalator displacement from DNA, fluorescence. 120 tested, under 10 active; call rule not given here
* hit, by the source's call; i = inactive; . = no result shown. Unless noted, no stated cut-off is given here; in the data, active means inhibition above about 37%; inactive means the rest.

SMILES | DAGLB inhibitor | HCV NS3 hel inh | GPR7 antag | DNA FID counter-1 | GRK2 inh | HCV core dimer | NS3 helicase cf | DNA FID counter-2 | others
CC1=CN2C(=N)/C(=C/c3ccc([N+](=O)[O-])o3)C(=O)N=C2S1 | 3 | 51* | -9 | -11 | 5 | -2 | 53* | 12 | FID counter DR=>79
Cc1cccc(OCC(=O)N/N=C/c2cc([N+](=O)[O-])ccc2N2CCOCC2)c1 | 0 | 11 | 0 | -6 | 0 | -4 | . | .
C#CCOCCOCCOCCNc1nc(N2CCN(C(=O)C([C@@H](C)CC)n3cc(C(N)COC(=O)C(F)(F)F)nn3)CC2)nc(N2CCN(C(=O)[C@H](CCCCN)n3cc(C(N)[C@H](C)CC)nn3)CC2)n1 (stereo partly specified) | . | . | . | . | 0 | -15 | . | .
Cc1ccc(C)c(S(=O)(=O)N2CCCOC2CNC(=O)C(=O)NCc2ccncc2)c1 (stereo unspecified) | -1 | 6 | -2 | -12 | 5 | -6 | . | .
NC(=O)c1sc2nc3c(c(-c4ccco4)c2c1N)CCC3 | 0 | 58* | -6 | -12 | 3 | 2 | -27 | 8
Oc1ccc(/C=N/Nc2ccnc3cc(Cl)ccc23)c(O)c1O | 13 | 40* | -10 | -19 | 4 | -16 | 7 | 45*
O=C(O)c1ccc(N/N=C/c2ccc(C(F)(F)F)cc2)cc1 | 5 | 37* | -18 | -19 | 0 | -10 | 56* | -14
COc1ccc(OC)c(C2C(C(=O)c3cc4ccccc4o3)=C(O)C(=O)N2c2cc(C)on2)c1 (stereo unspecified) | 7 | 37* | -1 | -17 | 0 | 15 | 80* | -6 | FID counter DR=>79
CC(C(=O)O)N1C(=O)C2C3CC(C2C1=O)C1C(c2ccccc2)c2sc(=O)[nH]c2SC31 (stereo unspecified) | -2 | 75* | -11 | -34 | 2 | -13 | -15 | -7
CCOC(=O)c1ccc(S(=O)(=O)N2CCN(Cc3cc4c(cc3O)OCO4)CC2)cc1 | -4 | . | . | . | 5 | . | . | .
O=C(COc1ccccc1)N/N=C/c1ccc([N+](=O)[O-])o1 | 5 | 41* | -6 | -13 | 3 | 0 | -7 | 15
C/C(=N\NC(=S)NCCc1ccccc1)c1ccc(Cl)cc1Cl | -14 | 21 | -4 | -36 | 1 | -19 | . | .
NC(=S)N/N=C\c1c(OCc2ccccc2Cl)ccc2ccccc12 | 1 | 36* | -10 | -19 | 0 | 5 | 12 | -21
CN(C)c1ccc(CNCc2cccnc2)cc1 | . | . | . | . | 0 | -4 | . | .
Nc1c(C(=O)NC2CC2)sc2nc3c(c(-c4ccco4)c12)CC/C3=C/c1ccco1 | 9 | 69* | -9 | -3 | 2 | 104* | 99* | 3 | FID counter DR=i
Cc1cccc(CNCc2ccccc2)c1 | 0 | 38* | -8 | -3 | 0 | -5 | -10 | 9
Cc1ccccc1NC(=S)NCCSc1ccc(Cl)cc1 | -6 | 78* | -14 | 49* | 0 | 1 | 6 | -1
Cc1ccc(/C=N/NC(=O)c2cccc(NC(=O)c3ccccc3C)c2)o1 | 2 | 2 | 9 | -20 | 0 | 9 | . | .
CCOc1cccc(NC(=O)/C(C#N)=C\c2cn(CC(=O)O)c3ccccc23)c1 | 6 | 40* | 0 | -19 | 3 | 9 | 49* | -7
Cc1ccc(Oc2ccc(OCC(=O)NC(CC(C)C)C(=O)O)cc2)cc1 (stereo unspecified) | 6 | 45* | -5 | -24 | 3 | -2 | 39* | -25
COc1cc(C(=O)N(Cc2ccccc2)c2cccc(C)c2)ccc1OCC(=O)N1CCOCC1 | -1 | . | . | . | . | . | . | .
CC(C)c1ccc(/C=N/NC(=O)c2ccc(-n3cnnn3)cc2)cc1 | 0 | . | . | . | . | . | . | .
C=C1c2cccc(O)c2C(O)=C2C(=O)[C@]3(O)C(O)=C(C(N)=O)C(=O)[C@@H](N(C)C)[C@@H]3[C@@H](O)[C@H]12 | 0 | 85* | 1 | 2 | 0 | -8 | 55* | 17 | FID counter DR=>79
Cc1cc(Cl)cc(C)c1OCC(=O)N1CCN(c2ncccn2)CC1 | -14 | . | . | . | 1 | . | . | .
